According to ChEMBL document CHEMBL5252646, “Novel thienocycloalkylpyridazinones as useful scaffolds for acetylcholinesterase inhibition and serotonin 5-HT6 receptor interaction” (Bioorg Med Chem, 2023):
The source made the active and inactive calls. The rule behind the calls is not given here.

Key:
[1] = target: T1, 5-hydroxytryptamine receptor 4 (Homo sapiens, UniProt Q13639); test: Antagonist activity at 5-HT4 receptor in human HeLa cells assessed as inhibition of intracellular calcium mobilization at 10 uM incubated for 2 hrs by FLIPR assay; format: cell-based
How it was run: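 HeLa cells stably expressing human 5-HT4, 20,000 per well, seeded the day before. Medium replaced with DMEM plus Calcium 6 dye, 2 h at 37 °C, then compounds and standard added. Intracellular calcium read by fluorescence (ex 480, em 540 nm) every second after a baseline. Duplicates.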

[2] = target: T2, 5-hydroxytryptamine receptor 7 (Homo sapiens, UniProt P34969); test: Displacement of [3H]SB269970 from human 5-HT7 receptor expressed in HEK cell membrane incubated for 60 mins by microplate beta scintillation counting analysis; format: cell membranes
[3] = target: T3, 5-hydroxytryptamine receptor 1A (Homo sapiens, UniProt P08908); test: Displacement of [3H]-8-OH-DPAT from human 5-HT1A receptor expressed in HEK cell membrane incubated for 120 mins by microplate beta scintillation counting analysis; format: cell membranes
T3 sequence (P08908 whole entry): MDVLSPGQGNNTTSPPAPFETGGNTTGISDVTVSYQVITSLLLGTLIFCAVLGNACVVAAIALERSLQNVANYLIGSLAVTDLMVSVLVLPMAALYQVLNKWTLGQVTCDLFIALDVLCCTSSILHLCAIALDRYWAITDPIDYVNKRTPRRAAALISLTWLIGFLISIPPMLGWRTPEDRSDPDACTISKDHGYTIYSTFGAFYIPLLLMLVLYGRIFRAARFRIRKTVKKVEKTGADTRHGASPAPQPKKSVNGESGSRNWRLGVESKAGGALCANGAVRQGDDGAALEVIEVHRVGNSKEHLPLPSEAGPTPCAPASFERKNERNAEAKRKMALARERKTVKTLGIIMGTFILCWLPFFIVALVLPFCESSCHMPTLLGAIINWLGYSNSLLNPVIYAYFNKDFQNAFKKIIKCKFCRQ
How it was run: (§1)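 Membranes from HEK cells expressing human 5-HT1A, 10 µg per well, with 1 nM [3H]-8-OH-DPAT, 120 min at 37 °C. Buffer 50 mM Tris-HCl, 5 mM MgSO4, pH 7.4. Nonspecific binding with 10 µM 5-HT. Filtered on PEI-treated GF/C and washed, then scintillation counted. Duplicates.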

[4] = target: T4, 5-hydroxytryptamine receptor 6 (Homo sapiens, UniProt P50406); test: Displacement of [3H]-LSD from human 5-HT6 receptor expressed in HEK cell membrane incubated for 60 mins by microplate beta scintillation counting analysis; format: cell membranes
How it was run: (§2)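 Membranes from HEK cells expressing human 5-HT6, 5 µg per well, with 2 nM [3H]-LSD, 60 min at 37 °C. Buffer 50 mM Tris-HCl, 10 mM MgCl2, 0.5 mM EDTA, pH 7.4. Nonspecific binding with 100 µM 5-HT. Filtered on GF/C, scintillation counted.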

[5] = target: T5, Acetylcholinesterase (Homo sapiens, UniProt P22303); test: Inhibition of human AChE using acetylthiocholine iodide as substrate preincubated with enzyme for 20 mins followed by substrate addition and measured for 5 mins by Ellman's spectrophotometric method
[6] = target: T6, 5-hydroxytryptamine receptor 1A (Homo sapiens) (UniProt P08908); test: Displacement of [3H]-8-OH-DPAT from human 5-HT1A receptor expressed in HEK cell membrane at 10 uM incubated for 120 mins by microplate beta scintillation counting analysis; format: cell membranes; how it was run: as §1
T6 sequence (whole entry): T3 sequence (P08908 whole entry)

[7] = target: T2, 5-hydroxytryptamine receptor 7; test: Displacement of [3H]SB269970 from human 5-HT7 receptor expressed in HEK cell membrane at 10 uM incubated for 60 mins by microplate beta scintillation counting analysis; format: cell membranes
How it was run: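 Membranes from HEK cells expressing human 5-HT7, 2 µg per well, with 2 nM [3H]-SB269970, 60 min at 37 °C. Buffer Tris-HCl 50 mM, 4 mM CaCl2, 1 mM ascorbic acid, 0.1 mM pargyline, pH 7.4. Nonspecific binding with 25 µM clozapine. Filtered, scintillation counted. Duplicates. Displacement as % at 10 µM.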

[8] = target: T4, 5-hydroxytryptamine receptor 6; test: Displacement of [3H]-LSD from human 5-HT6 receptor expressed in HEK cell membrane at 10 uM incubated for 60 mins by microplate beta scintillation counting analysis; format: cell membranes; how it was run: as §2
[9] = target: T7, Cholinesterase (Homo sapiens, UniProt P06276); test: Inhibition of human BChE using butyrylthiocholine iodide as substrate preincubated with enzyme for 20 mins followed by substrate addition and measured for 5 mins by Ellman's spectrophotometric method
[10] = target: T7, Cholinesterase; test: Inhibition of human BChE using butyrylthiocholine iodide as substrate at 10 uM preincubated with enzyme for 20 mins followed by substrate addition and measured for 5 mins by Ellman's spectrophotometric method; settings: time 25.0 min
[11] = target: T5, Acetylcholinesterase; test: Competitive inhibition of human AChE using acetylthiocholine iodide as substrate preincubated with enzyme for 20 mins followed by varing concentrations of substrate addition and measured for 5 mins by Lineweaver-Burk plot analysis
How it was run: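 Human AChE, Ellman spectrophotometric method in 96-well format, run in triplicate. Kinetics: six acetylthiocholine concentrations (0.033 to 0.2 mM) crossed with four inhibitor concentrations (0–300 nM). Analysed by the Michaelis-Menten approach; kinetic parameters from nonlinear regression.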

[12] = target: T1, 5-hydroxytryptamine receptor 4; test: Antagonist activity at 5-HT4 receptor in human HeLa cells assessed as inhibition of intracellular calcium mobilization incubated for 2 hrs by FLIPR assay; format: cell-based
How it was run: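 HeLa cells stably expressing human 5-HT4, seeded the day before at 20,000 cells/well. Medium replaced with DMEM plus Calcium 6 dye, then 2 h at 37 °C. Compounds and standard added afterwards. Fluorescence from intracellular calcium mobilization (ex 480 nm, em 540 nm) recorded every second after a baseline was set. Run in duplicate.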

T1 sequence (Q13639 whole entry): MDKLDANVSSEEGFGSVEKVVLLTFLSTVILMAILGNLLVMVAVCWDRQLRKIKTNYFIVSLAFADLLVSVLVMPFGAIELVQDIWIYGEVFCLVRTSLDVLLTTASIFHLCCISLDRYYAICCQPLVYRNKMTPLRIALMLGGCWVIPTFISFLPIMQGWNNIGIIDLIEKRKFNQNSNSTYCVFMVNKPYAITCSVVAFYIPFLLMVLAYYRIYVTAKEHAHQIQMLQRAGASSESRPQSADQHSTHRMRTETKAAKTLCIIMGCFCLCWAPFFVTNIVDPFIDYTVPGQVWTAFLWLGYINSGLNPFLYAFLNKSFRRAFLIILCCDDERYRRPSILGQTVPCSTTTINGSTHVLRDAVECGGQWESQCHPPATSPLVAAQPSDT
T7 sequence (P06276 whole entry): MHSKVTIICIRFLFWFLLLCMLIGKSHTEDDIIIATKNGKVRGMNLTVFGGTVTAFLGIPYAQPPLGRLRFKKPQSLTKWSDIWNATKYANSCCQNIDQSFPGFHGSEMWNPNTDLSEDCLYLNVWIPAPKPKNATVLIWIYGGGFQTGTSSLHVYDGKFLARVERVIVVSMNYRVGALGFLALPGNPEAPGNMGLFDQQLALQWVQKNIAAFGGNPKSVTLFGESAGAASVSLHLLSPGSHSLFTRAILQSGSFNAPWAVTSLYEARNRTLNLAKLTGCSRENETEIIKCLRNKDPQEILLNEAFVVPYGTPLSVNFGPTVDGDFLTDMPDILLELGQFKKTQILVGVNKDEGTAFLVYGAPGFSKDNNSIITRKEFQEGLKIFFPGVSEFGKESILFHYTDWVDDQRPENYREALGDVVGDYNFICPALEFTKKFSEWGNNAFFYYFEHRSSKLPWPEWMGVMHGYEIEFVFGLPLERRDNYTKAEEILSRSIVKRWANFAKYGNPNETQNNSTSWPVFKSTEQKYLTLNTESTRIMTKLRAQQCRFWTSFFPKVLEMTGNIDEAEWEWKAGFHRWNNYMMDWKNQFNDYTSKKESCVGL
T4 sequence (P50406 whole entry): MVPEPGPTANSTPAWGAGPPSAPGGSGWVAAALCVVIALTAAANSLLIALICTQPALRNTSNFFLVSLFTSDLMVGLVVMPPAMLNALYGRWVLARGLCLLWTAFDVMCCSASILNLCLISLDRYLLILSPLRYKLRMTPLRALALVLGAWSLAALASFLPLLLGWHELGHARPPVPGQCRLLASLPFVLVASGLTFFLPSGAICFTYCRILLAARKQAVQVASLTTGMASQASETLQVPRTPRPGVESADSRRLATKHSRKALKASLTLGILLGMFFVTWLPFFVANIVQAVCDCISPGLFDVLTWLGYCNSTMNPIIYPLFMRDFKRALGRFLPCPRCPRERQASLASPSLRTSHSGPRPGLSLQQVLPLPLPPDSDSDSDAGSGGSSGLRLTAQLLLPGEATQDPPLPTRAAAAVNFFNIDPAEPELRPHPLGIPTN
T2 sequence (P34969 whole entry): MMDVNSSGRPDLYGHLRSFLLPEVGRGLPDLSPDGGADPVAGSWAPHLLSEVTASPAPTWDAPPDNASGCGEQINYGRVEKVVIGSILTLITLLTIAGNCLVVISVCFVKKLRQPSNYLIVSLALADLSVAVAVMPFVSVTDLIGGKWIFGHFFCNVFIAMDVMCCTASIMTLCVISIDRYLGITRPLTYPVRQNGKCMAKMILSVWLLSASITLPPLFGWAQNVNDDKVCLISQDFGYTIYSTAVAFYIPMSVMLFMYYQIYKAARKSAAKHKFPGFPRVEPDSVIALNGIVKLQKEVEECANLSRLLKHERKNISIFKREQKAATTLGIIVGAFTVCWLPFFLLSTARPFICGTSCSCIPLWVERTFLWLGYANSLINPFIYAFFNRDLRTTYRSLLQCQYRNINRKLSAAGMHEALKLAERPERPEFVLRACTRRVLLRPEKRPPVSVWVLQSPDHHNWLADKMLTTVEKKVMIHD
T5 sequence (P22303 whole entry): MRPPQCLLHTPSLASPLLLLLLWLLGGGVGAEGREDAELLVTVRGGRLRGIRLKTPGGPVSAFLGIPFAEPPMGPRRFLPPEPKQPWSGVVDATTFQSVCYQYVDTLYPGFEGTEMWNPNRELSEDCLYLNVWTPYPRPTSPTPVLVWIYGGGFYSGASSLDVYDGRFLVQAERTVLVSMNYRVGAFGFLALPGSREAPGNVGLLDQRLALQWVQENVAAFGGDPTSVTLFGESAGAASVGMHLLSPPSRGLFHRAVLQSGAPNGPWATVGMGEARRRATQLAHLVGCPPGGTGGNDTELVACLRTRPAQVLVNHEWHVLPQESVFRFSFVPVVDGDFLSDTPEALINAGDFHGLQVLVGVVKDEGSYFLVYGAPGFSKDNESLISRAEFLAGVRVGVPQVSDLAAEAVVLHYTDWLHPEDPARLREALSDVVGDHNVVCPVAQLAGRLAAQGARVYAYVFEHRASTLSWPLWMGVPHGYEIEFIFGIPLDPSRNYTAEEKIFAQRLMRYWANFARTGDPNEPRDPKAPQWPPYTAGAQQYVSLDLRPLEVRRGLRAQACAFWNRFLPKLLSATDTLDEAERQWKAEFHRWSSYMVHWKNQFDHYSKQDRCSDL

O=C1CC2Cc3ccsc3C2=NN1CCCCCCCN1CCN(Cc2cccc3c2ccn3S(=O)(=O)c2ccccc2)CC1 (centres undefined)
inhibition [1]: inactive | Ki [2]: 3760 nM | Ki [3]: 6620 nM | Ki [4]: 80 nM | IC50 [5]: 7180 nM

O=C1CC2CCc3ccsc3C2=NN1CCCCCN1CCN(Cc2cccc3c2ccn3S(=O)(=O)c2ccccc2)CC1 (centres undefined)
inhibition [1]: inactive | Ki [2]: 1690 nM | inhibition [6]: 35% | Ki [4]: 63 nM | IC50 [5]: 4440 nM

O=C1CC2CCc3ccsc3C2=NN1CN1CCN(Cc2ccccc2)CC1 (centres undefined)
inhibition [7]: 23% | inhibition [6]: 24% | inhibition [8]: 28% | IC50 [9]: 5580 nM | IC50 [5]: 13600 nM

O=C1CC2CCc3ccsc3C2=NN1CCCCCCN1CCN(Cc2cccc3c2ccn3S(=O)(=O)c2ccccc2)CC1 (centres undefined)
inhibition [1]: 12% | inhibition [7]: 33% | inhibition [6]: 23% | Ki [4]: 102 nM | IC50 [5]: 9800 nM

O=C1CC2Cc3ccsc3C2=NN1CCCCN1CCN(Cc2ccccc2)CC1 (centres undefined)
Ki [2]: 1000 nM | Ki [3]: 614 nM | Ki [4]: 3970 nM | inhibition [10]: 11% | IC50 [5]: 538 nM

O=C1CC2CCc3sccc3C2=NN1CCCCN1CCN(Cc2ccccc2)CC1 (centres undefined)
IC50 [9]: 3300 nM | IC50 [5]: 860 nM

O=C1CC2CCCc3ccsc3C2=NN1CCCCN1CCN(Cc2ccccc2)CC1 (centres undefined)
Ki [2]: 976 nM | Ki [3]: 414 nM | Ki [4]: 1430 nM | IC50 [9]: 4130 nM | IC50 [5]: 1230 nM

O=C1CC2Cc3ccsc3C2=NN1CCCCCCN1CCN(Cc2cccc3c2ccn3S(=O)(=O)c2ccccc2)CC1 (centres undefined)
inhibition [1]: inactive | inhibition [7]: 39% | Ki [3]: 5160 nM | Ki [4]: 68 nM | IC50 [5]: 9180 nM

CCN(CC)CCCCN1N=C2c3sccc3CCC2CC1=O (centres undefined)
inhibition [7]: 10% | Ki [3]: 8630 nM | inhibition [8]: 27% | inhibition [10]: inactive | IC50 [5]: 2930 nM

O=C1CC2CCc3ccsc3C2=NN1CCN1CCN(Cc2ccccc2)CC1 (centres undefined)
inhibition [7]: 26% | Ki [11]: 123 nM | Ki [3]: 1080 nM | Ki [4]: 1670 nM | IC50 [9]: 5110 nM | IC50 [5]: 170 nM

Cn1cc(C(=O)OCC2CCN(CCNS(C)(=O)=O)CC2)c2ccccc21
Ki [12]: 1.4 nM

O=C1CC2CCc3ccsc3C2=NN1CCCCN1CCCCC1 (centres undefined)
inhibition [7]: 18% | Ki [3]: 4300 nM | inhibition [8]: 30% | inhibition [10]: 9% | IC50 [5]: 2090 nM

O=C1CC2Cc3ccsc3C2=NN1CCCCN1CCN(Cc2cccc3c2ccn3S(=O)(=O)c2ccccc2)CC1 (centres undefined)
inhibition [1]: 26% | Ki [2]: 2020 nM | Ki [3]: 4610 nM | Ki [4]: 193 nM | IC50 [5]: 3550 nM

O=C1CC2CCc3ccsc3C2=NN1CCCCCCCN1CCN(Cc2cccc3c2ccn3S(=O)(=O)c2ccccc2)CC1 (centres undefined)
inhibition [1]: 16% | inhibition ([7]; filed as antagonist): 43% | inhibition [6]: 33% | Ki [4]: 87 nM | IC50 [5]: 4560 nM

CN(C)CCCCN1N=C2c3sccc3CCC2CC1=O (centres undefined)
inhibition [7]: 24% | inhibition [6]: 37% | inhibition [8]: 36% | inhibition [10]: inactive | IC50 [5]: 6360 nM

O=C1CC2CCc3ccsc3C2=NN1CCCCN1CCN(Cc2cccc3c2ccn3S(=O)(=O)c2ccccc2)CC1 (centres undefined)
inhibition [1]: inactive | Ki [2]: 2010 nM | Ki [3]: 2840 nM | Ki [4]: 236 nM | IC50 [5]: 7610 nM

O=C1CC2CCc3ccsc3C2=NN1Cc1ccc(CN2CCN(Cc3ccccc3)CC2)cc1 (centres undefined)
Ki [2]: 2110 nM | Ki [3]: 786 nM | Ki [4]: 1260 nM | IC50 [9]: 9700 nM | IC50 [5]: 3650 nM

O=C1CC2Cc3ccsc3C2=NN1CCCCCN1CCN(Cc2cccc3c2ccn3S(=O)(=O)c2ccccc2)CC1 (centres undefined)
inhibition [1]: inactive | Ki [2]: 1800 nM | Ki [3]: 3580 nM | Ki [4]: 8.4 nM | IC50 [5]: 6890 nM

O=C1CC2CCc3ccsc3C2=NN1CCCCN1CCCC1 (centres undefined)
inhibition [7]: 16% | Ki [3]: 3530 nM | inhibition [8]: 33% | inhibition [10]: 14% | IC50 [5]: 1160 nM

O=C1CC2CCc3ccsc3C2=NN1CCCCN1CCN(Cc2ccccc2)CC1 (centres undefined)
Ki [2]: 995 nM | Ki [3]: 496 nM | Ki [4]: 3300 nM | inhibition [10]: 45% | IC50 [5]: 756 nM
